Bioassay records deposited in PubChem by Broad Institute.
IDH1 mut inh – blocks human IDH1 R132H reductase activity; AID 624101; hit rate 0.18% among 70,000; O75874; inhibition, % at 10 µM; diaphorase/resazurin fluorescence, 60 min; in the data active means inhibition above about 34%; inconclusive means no clear call, values can overlap the other calls; inactive means below about 11%;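 further: 0% = DMSO and 100% = no enzyme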
Target sequence (O75874 whole entry R132H): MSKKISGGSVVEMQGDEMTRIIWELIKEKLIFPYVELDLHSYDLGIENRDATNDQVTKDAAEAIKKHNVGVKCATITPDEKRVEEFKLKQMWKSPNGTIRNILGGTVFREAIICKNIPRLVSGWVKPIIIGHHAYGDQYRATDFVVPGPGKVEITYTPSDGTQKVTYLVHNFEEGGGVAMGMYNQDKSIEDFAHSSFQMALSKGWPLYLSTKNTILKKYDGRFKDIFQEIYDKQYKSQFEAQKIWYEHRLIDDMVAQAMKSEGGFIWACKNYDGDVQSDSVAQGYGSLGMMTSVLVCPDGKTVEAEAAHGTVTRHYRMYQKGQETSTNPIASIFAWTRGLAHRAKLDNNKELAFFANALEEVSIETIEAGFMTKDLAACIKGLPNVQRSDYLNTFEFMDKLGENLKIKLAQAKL
T cruzi growth-1 – blocks T. cruzi growth in NIH3T3 culture. T. cruzi beta-gal in NIH3T3, GalScreen luminescence, 90 h. inhibition, % at 8.34 µM. hit rate 5.9% among 77,000. AID 624255;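 active means mean inhibition above about 93%, with at least 55% of replicates each passing it, limit read from the data, passing the limit was not always enough; inconclusive means only one of those two conditions holds; inactive means neither condition holds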
Pf Dd2 growth – inhibitors of Plasmodium falciparum Dd2 growth. activity change, % at 10 µM. hit rate 2.3% among 94,000. P. falciparum Dd2 growth, SYBR Green, 72 h; hits give low values; in the data active means activity change below about -80%; inconclusive means no clear call, values can overlap the other calls
KDM4C inh – inhibitors of human demethylase GASC-1 KDM4C. Q9H3R0. GST-KDM4C 2-372, H3K9me3 peptide, LANCE TR-FRET. inhibition, % at 12.5 µM. hit rate 0.15% among 96,000;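 active means mean replicate inhibition above about 25%, with at least 55% of replicates also reaching it, limit read from the data, passing the limit was not always enough; inconclusive means only one of those two conditions met; inactive means neither condition met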
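System: N-terminal GST-fused human GASC-1 (KDM4C) fragment, residues 2-372 / Amount: 10 nM GST-KDM4C in enzyme reaction / Also added: H3K9me3 peptide with Fe(II)/2OG / Times: 30 min demethylation and 1 h detection at room temperature / Signal: LANCE TR-FRET / Read-out basis: Fall in 671/618 emission ratio as inhibition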
T cruzi growth-2 – blocks T. cruzi growth in NIH3T3 host cells. T. cruzi beta-gal in NIH3T3, GalScreen luminescence, 90 h. hit rate 72% among 5,600. AID 651739. inhibition, % at 8.35 µM. shares compounds with T cruzi growth-1;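 active means mean replicate inhibition above about 95% and at least 55% of replicates individually reaching it, limit read from the data; inconclusive means only one of the two criteria is met; inactive means neither criterion is met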
T cruzi growth-3 – Trypanosoma cruzi proliferation inhibition; inhibition, % at 2.09 µM; hit rate 21% among 5,600; shares compounds with T cruzi growth-1; T. cruzi beta-gal in NIH3T3, GalScreen luminescence, 90 h;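 active means mean inhibition above about 95%, with at least 55% of replicates also reaching it, limit read from the data; inconclusive means meets just one of the two conditions; inactive means meets neither condition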;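 further: plate controls were neutral control median for no effect and positive control median for full effect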
3T3 cytotox – NIH/3T3 (mouse) viability loss; shares compounds with T cruzi growth-1; NIH/3T3 viability, CellTiter-Glo ATP luminescence, 90 h; cytotoxicity (signal decrease), % at 8.35 µM; hit rate 14% among 5,600; AID 651742;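 active means mean signal decrease across replicates above about 35% based on untreated-well scatter, with enough replicates individually passing, limit read from the data; inconclusive means no rule stated though some were filed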;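 further: 0% = median of neutral control wells and 100% = median of positive control wells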
NIH3T3 tox 2 – NIH/3T3 (mouse) viability loss | shares compounds with T cruzi growth-1 | NIH/3T3 viability, CellTiter-Glo ATP luminescence, 90 h | inhibition, % at 24.9 µM | hit rate 56% among 5,600 | AID 651744;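 active means mean loss of cell viability signal at or above a set limit, and enough replicates individually reaching it; inconclusive means meets only the mean limit or only the replicate share; inactive means meets neither condition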;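 further: 0% = median of neutral control wells and 100% = median of positive control wells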
* = called active by the depositor; u = inconclusive; x = no result shown. Hits are enriched below; roughly 5.8% of the tested compounds scored in any of these assays.

SMILES | IDH1 mut inh | T cruzi growth-1 | Pf Dd2 growth | KDM4C inh | T cruzi growth-2 | T cruzi growth-3 | 3T3 cytotox | NIH3T3 tox 2
C[C@H](CO)N1C[C@H](C)[C@@H](CN(C)Cc2ccccc2)Oc2c(NC(=O)c3ccncc3)cccc2C1=O | x | 65 | -28 | 0 | x | x | x | x
C[C@@H]1CN([C@@H](C)CO)C(=O)c2cc(C#CCc3ccccc3)cnc2O[C@H]1CN(C)C(=O)C1CCCCC1 | x | 114* | -82* | 0 | 105* | 36 | -28 | 106*
CO[C@H]1CN(C)C(=O)c2cc(NS(=O)(=O)c3cccc(F)c3)ccc2OC[C@@H](C)N(Cc2cc(F)ccc2F)C[C@@H]1C | 0 | 112* | 4 | -1 | 110* | 26 | -7 | 13
CC(C)C#Cc1ccc2c(c1)O[C@@H](CN(C)C(=O)c1cccnc1)[C@H](C)CN([C@@H](C)CO)S2(=O)=O | 81* | 103* | 8 | 52* | 76 | 64 | 22 | 39*
CO[C@@H]1CN(C)C(=O)c2cc(NC(=O)Nc3cccc(Cl)c3)ccc2OC[C@@H](C)NC[C@@H]1C | 0 | -5 | -85* | 0 | x | x | x | x
C[C@H](CO)N1C[C@H](C)[C@H](CN(C)Cc2ccc(C(F)(F)F)cc2)Oc2c(NC(=O)Nc3ccccc3)cccc2C1=O | 2 | 14 | -4 | 2 | x | x | x | x
C[C@H](CO)N1C[C@H](C)[C@H](CN(C)Cc2ccc(-c3ccccc3)cc2)Oc2ccc(NC(=O)Nc3ccc(C(F)(F)F)cc3)cc2C1=O | 4 | 81* | 18 | 0 | 98* | 88 | 14 | 105*
O=C(N[C@H]1CC[C@H](CC(=O)N2CCCCC2)O[C@H]1CO)c1ccc2c(c1)OCO2 | 0 | -18 | 13 | 2 | x | x | x | x
COCC#Cc1ccc2c(c1)O[C@@H](CN(C)CC1CCCCC1)[C@H](C)CN([C@@H](C)CO)S2(=O)=O | 0 | u | -54 | 2 | 103* | 90 | u | 105*
CCC(=O)N1CCCCN2[C@H](CO)[C@H](c3ccc(-c4cccc(C(=O)N(C)C)c4)cc3)[C@H]2C1 | x | 101* | 18 | 0 | 77 | 16 | -11 | 19
C[C@@H]1CN([C@H](C)CO)C(=O)c2cc(/C=C/c3ccccc3)cnc2O[C@H]1CN(C)Cc1ccc2c(c1)OCO2 | -1 | 121* | -62 | 0 | 100* | u | 38* | 104*
C[C@H](CO)N1C[C@H](C)[C@@H](CN(C)S(=O)(=O)c2ccc(F)cc2)Oc2ncc(/C=C/c3ccccc3)cc2C1=O | x | 85* | -66 | -3 | 103* | 49 | -1 | -1
COc1ccc(-c2ccc3c(c2)[C@@H]2[C@@H](CCN2C(=O)Cc2ccccc2)[C@@H](CO)N3C)cc1 | x | 60 | -50 | 5 | x | x | x | x
COc1ccc(C#Cc2ccc3c(c2)O[C@H](CN(C)C(=O)NC2CCCCC2)[C@@H](C)CN([C@H](C)CO)S3(=O)=O)cc1 | 0 | u | -50 | -6 | 106* | 63 | -18 | 33*
COc1ccc(S(=O)(=O)N(C)C[C@@H]2Oc3cc(C#CC4CC4)ccc3S(=O)(=O)N([C@H](C)CO)C[C@@H]2C)cc1 | -2 | 109* | -54 | 0 | 104* | 85 | 12 | 25*
C[C@H]1CN([C@@H](C)CO)S(=O)(=O)c2ccc(C#CCN(C)C)cc2O[C@@H]1CN(C)Cc1ccccc1F | 0 | 110* | -76 | -1 | 107* | 91 | 5 | 105*
CCCNC(=O)N1[C@@H](C#N)[C@@H](c2ccccc2)[C@@H]1CO | x | -62 | 8 | -2 | x | x | x | x
C[C@@H]1CCCCO[C@@H](CN(C)S(=O)(=O)c2cccs2)[C@H](C)CN([C@@H](C)CO)C(=O)c2cc(NC(=O)Cc3ccccc3)ccc2O1 | -1 | -13 | -25 | -1 | x | x | x | x
CC(C)CC#Cc1ccc([C@H]2[C@H](CO)N3CCCCN(C(=O)c4ccc5c(c4)OCO5)C[C@@H]23)cc1 | x | 84 | -29 | -1 | x | x | x | x
CC(C)c1cccc(NC(=O)C[C@H]2CC[C@H]3[C@@H](COc4ccc(NC(=O)c5ccc(C#N)cc5)cc4C(=O)N3C)O2)c1 | x | 82 | x | -4 | x | x | x | x
CCCC#Cc1cnc2c(c1)C(=O)N([C@H](C)CO)C[C@H](C)[C@@H](CN(C)Cc1ccccc1F)O2 | -4 | 86 | -31 | 1 | x | x | x | x
C/C=C/c1ccc([C@@H]2[C@H](CO)N3C(=O)CN(Cc4ccc(C(=O)OC)cc4)C[C@@H]23)cc1 | x | x | -15 | -2 | x | x | x | x
Cc1ccc(S(=O)(=O)Nc2ccc3c(c2)C(=O)N([C@H](C)CO)C[C@@H](C)[C@H](CN(C)S(=O)(=O)c2c(C)noc2C)OCCCC[C@@H](C)O3)cc1 | -6 | u | -47 | 0 | 112* | 40 | 11 | -16
Cc1ccc(-c2ccc3c(c2)O[C@@H](CN(C)C(=O)C2CCCCC2)[C@@H](C)CN([C@@H](C)CO)S3(=O)=O)cc1 | -2 | 125* | -67 | -3 | 100* | 93 | 22 | 106*
C[C@H]1CN([C@@H](C)CO)S(=O)(=O)c2ccc(C#CCN(C)C)cc2O[C@H]1CN(C)Cc1cccnc1 | 7 | 86 | -5 | 2 | x | x | x | x
SMILES | IDH1 mut inh | T cruzi growth-1 | Pf Dd2 growth | KDM4C inh | T cruzi growth-2 | T cruzi growth-3 | 3T3 cytotox | NIH3T3 tox 2
C[C@H](CO)N1C[C@H](C)[C@H](CN(C)C(=O)Nc2ccccc2)Oc2c(NC(=O)CCCCCC(=O)Nc3ccccc3N)cccc2C1=O | 0 | x | -58 | -1 | x | x | x | x
C[C@@H]1CN([C@@H](C)CO)C(=O)c2cccc(NC(=O)c3ccncc3)c2O[C@@H]1CN(C)Cc1ccccc1 | x | 45 | 3 | 0 | x | x | x | x
O=C(C1CCCC1)N1C[C@H]2[C@@H](c3ccccc31)[C@H](CO)N2C(=O)c1ccccc1F | x | 100* | 3 | 4 | 90 | 38 | 6 | u
COc1ccc(S(=O)(=O)N(C)C[C@@H]2Oc3cc(-c4cccc(F)c4)ccc3S(=O)(=O)N([C@H](C)CO)C[C@H]2C)cc1 | 0 | x | -76 | 1 | x | x | x | x
C[C@H]1CN([C@@H](C)CO)C(=O)Cc2cc(NC(=O)Nc3ccc(F)cc3)ccc2O[C@H]1CN(C)C(=O)NC1CCCCC1 | -2 | 7 | -1 | x | x | x | x | x
COCC(=O)N1[C@H](C#N)[C@@H](c2ccccc2-c2ccccc2)[C@@H]1CO | x | x | 3 | -1 | x | x | x | x
C[C@@H]1CN([C@@H](C)CO)C(=O)Cc2cc(NC(=O)CCCCCC(=O)Nc3ccccc3N)ccc2O[C@H]1CN(C)S(=O)(=O)c1ccc(Cl)cc1 | -5 | -6 | -64 | -1 | x | x | x | x
CC(C)C(=O)Nc1ccc2c(c1)C(=O)N(C)[C@@H]1CC[C@@H](CC(=O)NCc3ccc(F)cc3)O[C@H]1CO2 | x | 42 | -13 | 0 | x | x | x | x
COc1ccc(C#Cc2ccc([C@H]3[C@@H](CO)N4CCCCN(S(=O)(=O)c5ccccc5)C[C@H]34)cc2)cc1 | x | 101* | -73 | -1 | 98* | 76 | 25 | 104*
O=C(Nc1ccc(Cl)cc1)N1C[C@@H]2[C@H](c3ccccc31)[C@H](CO)N2CC1CCCCC1 | x | 118* | -21 | 0 | 111* | 31 | 15 | 103*
O=C1[C@H](Cc2ccccc2)CCn2cc(nn2)COCC2CCCN12 (some centres not stated) | x | x | x | -2 | x | x | x | x
